From PubChem BioAssay AID821 (SRMLSC, 2007) come the findings set out here.

Calls of active or inactive are those of the source.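 How the source made its calls: active means compounds whose fitted half-maximal concentration for reducing fibroblast viability is 100 µM or lower; inactive means the rest.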

The nature of this assay: LL 47 lung fibroblast growth inhibition, concentration-response, selectivity test for endothelial growth inhibitor program, cellular, luminescent ATP readout (AID 821).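 Further: 100% = median of untreated cell-only wells and 0% = no luminescence.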 The following applies: LL 47 lung fibroblast viability, ATP luminescence; at 20 µM (top of the series). The essentials: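 assay system = LL 47 human lung fibroblasts | quantity = 1,150 cells per well | compound = dose series 0.039–20 µM final, 0.2% DMSO | incubation = overnight cell settling, then 72 h compound exposure at 37 °C | signal = CellTiter-Glo luminescence readout of viable cells | read-out basis = % viability versus median cell-only wells, four-parameter EC50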

In the case of `CCOC(=O)c1ccc(NC(=O)CCc2nc(-c3ccc(C)cc3)no2)cc1`, the viability was 98.6% (inactive). In the case of `COc1ccc(NC(=O)c2ccccc2NC(=O)COc2ccccc2)cc1`, the viability was 93.3% (inactive). In the case of `COc1cccc(C(=O)CSc2nnc(-c3cc(OC)cc(OC)c3)o2)c1` it was 91.3% (inactive). As to `Cc1ccc(C)c(N2CCN(CCCNC(=O)Cn3cc4c(n3)CCCCC4)CC2)c1`, the viability was 83.3% (inactive). As to `CCCCc1oc2ccccc2c1C(=O)c1cc(I)c(OCCN(CC)CC)c(I)c1`, the viability is 88% (inactive). `COc1ccc(Cc2nc(C(=O)Nc3ccc(Cl)cc3)cs2)cc1`: the viability was 84.3% (inactive). The value for `CC(=O)Nc1ccc(S(=O)(=O)N2CCN(c3nc(NC4CCCC4)c4ccccc4n3)CC2)cc1` was 84.8% (inactive); that for `CCCCCCOC(=O)C(C#N)c1nc2ccccc2nc1N1CCN(C)CC1` (stereo not given) was 90.4% (inactive). In the case of `Cc1ccc2[nH]c3c(N4CCN(Cc5ccccc5)CC4)ncnc3c2c1` it was 88.2% (inactive); in that of `Clc1cnc(N/N=C/c2cccs2)c(Cl)c1`, 88.3% (inactive); in that of `Cn1c(CNc2cccc(Cl)c2)nnc1SCC(=O)OC1CCCCC1`, 86.7% (inactive). On to `CCOC(=O)c1ccc2c(c1)NC(=O)C(N1CCN(c3ccc(OC)cc3)CC1)S2` (stereo not given), for which the viability was 84.9% (inactive). For the compound `c1ccc(CSc2nnc(-c3c[nH]c4ccccc34)o2)cc1`, the viability was 102% (inactive). Consider `CC(C)(C)NC(=O)c1cnn2c1NC(c1ccc(F)cc1)CC2C(F)(F)F` (stereo not given), for which the viability was 99% (inactive). The value for `Brc1ccc(-c2csc(NNC3=NCCCCC3)n2)cc1` was 90.2% (inactive). In the case of `Cc1sc2nc(SCC(=O)c3cccs3)n(Cc3ccco3)c(=O)c2c1C` it was 87% (inactive). In the case of `COC(=O)c1ccc(NC(=O)Nc2ccc(F)c(Cl)c2)cc1`, the viability was 106% (inactive). With `Cc1ccc(C(C)C)c(OCC(=O)Nc2ccc3c(c2)nc(CN2CCCC2)n3C)c1`, the viability is 91.9% (inactive). As to `O=C(Nc1cccnc1)c1ccc(Oc2ccccc2)cc1`, the viability is 85.3% (inactive). As to `CC1(C)CSC(=S)N1S(=O)(=O)c1ccccc1`, the viability was 115% (inactive). In the case of `CCCS(=O)(=O)N1CCC(C(=O)N2CCC3(CC2)OCCO3)CC1` it was 97.5% (inactive). In the case of `CCCOC(=O)c1ccc(Oc2c(-c3ccc(OC)cc3O)n[nH]c2C)cc1` it was 97.5% (inactive); in that of `O=C1CSC(c2ccccn2)N1Cc1cn2ccccc2n1` (stereo not given), 99.9% (inactive); in that of `COc1ccccc1-c1cc(C(=O)Nc2cc(C)n(Cc3ccc(Cl)cc3)n2)no1`, 86% (inactive). Turning to `COc1cc(N=c2ssnc2Cl)c(OC)cc1Cl`, the viability was 88.6% (inactive).

For `O=C1CCCc2c1[nH]c1ccc(Br)cc21`, the viability was 107% (inactive). Consider `O=S1(=O)c2ccccc2N=NN1Cc1cc(Cl)cc(Cl)c1`, for which the viability is 84.5% (inactive). In the case of `N#Cc1nc(COc2ccc(-c3ccccc3)cc2)oc1NCCCN1CCOCC1` it was 91.9% (inactive). Consider `COc1ccccc1N1CCN(CC(=O)c2c(C)[nH]c3cc(C)ccc23)CC1`, for which the viability was 86.8% (inactive). On to `Cc1nc(C)c(-c2csc(Nc3cccnc3)n2)s1`, for which the viability was 87.8% (inactive). As to `CCOC(=O)c1c(N)sc2c(OC)c(Br)ccc12`, the viability is 109% (inactive).

As to `CC(C)OCCCN1C(=O)c2[nH]nc(-c3ccccc3O)c2C1c1cccc(Cl)c1` (stereo not given), the viability is 98.3% (inactive). With `Cc1cccc(-c2nc(CN3CCCC(C(=O)NC4CCCCCC4)C3)c(C)o2)c1` (stereo not given), the viability is 90.9% (inactive). For the compound `COc1ccc(-n2c(SCC(=O)Nc3sc4c(c3C#N)CCCC4)nnc2-c2ccc(O)cc2)cc1`, the viability was 94.1% (inactive). The value for `CCOC(=O)c1c(NC(=O)C2COc3ccccc3O2)sc(C(C)=O)c1C` (stereo not given) was 104% (inactive); that for `CC(C)(C)c1ccc(-c2nnc(SCC(=O)O)n2N)cc1` was 103% (inactive); that for `CC1=C(C)CS(=O)N(S(=O)(=O)c2ccc(Cl)cc2)C1` (stereo not given) was 106% (inactive).

On to `CCOc1ccc(NC(=O)c2cc3n(n2)C(C(F)(F)F)CC(c2ccco2)N3)cc1` (stereo not given), for which the viability is 106% (inactive). Consider `O=C(Nc1ccc(Cl)c(Cl)c1)C1=Cc2ccccc2OC1`, for which the viability is 99.6% (inactive). For the compound `Cc1ccc2[nH]c3c(c2c1)CCC3=O`, the viability was 110% (inactive). On to `CC12CCC(=O)C=C1CCC1C2CCC2(C)C(O)CCC12` (stereo not given), for which the viability was 95.3% (inactive).

`Cc1sc2nc(SCC(=O)NCc3ccco3)n(CCc3ccccc3)c(=O)c2c1C`: the viability is 121% (inactive). In the case of `CCn1c(=N)n(CC(=O)C23CC4CC(CC(C4)C2)C3)c2ccccc21` it was 86% (inactive); in that of `CC(C(=O)N1CCOCC1)N1C(=O)c2ccccc2C1=O` (stereo not given), 117% (inactive); in that of `Cc1ccc2[nH]c3c(N4CCN(Cc5ccc6c(c5)OCO6)CC4)ncnc3c2c1`, 88.1% (inactive). In the case of `CCCC1(CCC)NC(=O)N(CC(=O)Nc2ccccc2OC)C1=O` it was 92.2% (inactive); in that of `COc1ccc(-c2noc(-c3ccc(Br)o3)n2)cc1OC`, 116% (inactive). Regarding `COc1ccc(CNC(=O)C(C#N)c2nc3ccccc3nc2N2CCN(C)CC2)cc1` (stereo not given), the viability was 97.9% (inactive). As for `Cc1cc(NC(=O)COC(=O)C(Nc2ccc(C(F)(F)F)cc2Cl)C(C)C)no1` (stereo not given), the viability is 90.8% (inactive). In the case of `Cc1ccc2c(c1)[nH]c1c(N3CCN(Cc4ccccc4)CC3)ncnc12` it was 88.3% (inactive). Consider `Cc1ccccc1N1C(=O)CC(Sc2nnc(-c3ccccc3)o2)C1=O` (stereo not given), for which the viability was 90.5% (inactive). The value for `COc1cc(OC)cc(C(=O)Nc2ccc(-c3nc4ccccc4o3)cc2)c1` was 107% (inactive). For `COc1ccc(OC)c2sc(N3CCCCC3)nc12`, the viability is 96.8% (inactive).

Take `Cn1c(NC(=O)c2cccc(Cn3cc(Cl)cn3)c2)nc2ccccc21`: the viability is 103% (inactive).

For `N/C(Cc1ccc(Cl)cc1)=N\OC(=O)c1ccc2ccccc2c1`, the viability was 91.6% (inactive). In the case of `Cc1cc(C)n(-c2nc(SCC(=O)N3CCCC3)c3c4c(sc3n2)CCCC4)n1` it was 113% (inactive); in that of `C=CCOC(=O)C1=C(C)NC(SCC(=O)Nc2nccs2)=C(C#N)C1c1cccs1` (stereo not given), 91.3% (inactive). `O=C(CCC1CCCC1)c1c(O)c2ccccc2oc1=O`: the viability is 93.9% (inactive). The value for `CCc1ccc(-c2nc(CN3CCC(C(=O)NCc4ccc(F)cc4)CC3)c(C)o2)cc1` was 103% (inactive); that for `CCCc1c(C)c2cc(C)ccc2[nH]c1=O` was 110% (inactive); that for `Cc1cc(NCCCN2CCOCC2)n2ncc(-c3ccc(Cl)cc3)c2n1` was 84.9% (inactive). In the case of `CNC(=O)c1ccc(-c2sc3nc(N4CCOCC4)c4c(c3c2N)CCCC4)o1` it was 90.4% (inactive); in that of `CC(C)COc1ccc2[nH]c3c(c2c1)CCCC3=O`, 101% (inactive). In the case of `Cc1ccc(C)c(C(C)NC(=O)C2C3CCC(O3)C2C(=O)O)c1` (stereo not given) it was 94.5% (inactive); in that of `Cc1c(Cl)cccc1-c1ccc(/C=N/n2cnnc2)o1`, 98.9% (inactive); in that of `Cc1nc2sccn2c(=O)c1CCN1CCC(=C(c2ccc(F)cc2)c2ccc(F)cc2)CC1`, 91.4% (inactive). As for `CCCc1ccc(-c2cc(NC(=O)CSc3n[nH]c(N)n3)n(-c3ccccc3)n2)cc1`, the viability was 100% (inactive).

With `CCCCCCn1c(SCC(=O)c2c(N)n(C)c(=O)n(C)c2=O)nc2ccccc21`, the viability was 98.8% (inactive). For `Cc1c(CCOC(=O)C2C3CC4CC(C3)CC2C4)sc[n+]1CC(=O)c1ccc(Br)cc1` (stereo not given), the viability was 93.4% (inactive).

On to `Cc1ccc(Cn2c(=S)[nH]c3ccc(N4CCOCC4)cc3c2=O)o1`, for which the viability was 85% (inactive).

Consider `Nc1c(S(=O)(=O)c2ccccc2)c2nc3ccccc3nc2n1/N=C/c1cccc(O)c1`, for which the viability is 94.2% (inactive). Turning to `CCOC(=O)c1c(OCC)[nH]c2c1cc(O)c1ccccc12`, the viability was 117% (inactive).

On to `COc1ccc(Cl)cc1N1CCN(CCNC(=O)Nc2ccccc2C)CC1`, for which the viability was 101% (inactive). The value for `CN1CCN(C(=O)c2ccc(COc3ccc(Cl)cc3Cl)cc2)CC1` was 103% (inactive); that for `CCOC(=O)CNC(=O)C(=O)c1c(O)[nH]c2ccccc12` was 96.6% (inactive). The value for `Cc1ccc(Cn2nc(C)c(NC(=O)c3cc(-c4ccc5c(c4)OCO5)on3)c2C)cc1` was 106% (inactive); that for `CC1CCCC(NC(=O)C2CCN(S(=O)(=O)N3CCC4(CC3)OCCO4)CC2)C1C` (stereo not given) was 100% (inactive). In the case of `Cc1ccc2c(c1)c1cccc3c1n2CCN3CCC(N)=O`, the viability was 89% (inactive). Consider `C=CCN1C(=Nc2cccnc2)SCC1(O)c1ccc(C)cc1` (stereo not given), for which the viability is 86.4% (inactive). The value for `Cc1c(CN(C)C(=O)c2sc3cc(Cl)ccc3c2Cl)cnn1C` was 94.6% (inactive).

For `CCN1CCN(c2ncc(C(=O)Nc3cc(Cl)c(OC)cc3OC)c3ccccc23)CC1`, the viability is 103% (inactive). `CC1CCC(C(=O)c2c(O)c3ccccc3oc2=O)CC1` (stereo not given): the viability was 88.2% (inactive).

Regarding `Cc1cc(C)n(CC(O)Cn2c3ccc(Br)cc3c3cc(Br)ccc32)c(=O)n1` (stereo not given), the viability is 119% (inactive).

In the case of `CC1=C(SCCC#N)S/C(=C2\SC(C)=C(SCCC#N)S2)S1`, the viability was 112% (inactive). As for `CCOc1c(Br)ccc2c1sc1nc[nH]c(=O)c12`, the viability is 102% (inactive).
